Laboratory results published in ChEMBL document CHEMBL1146363, “Synthesis of novel diarylpyrimidine analogues of TMC278 and their antiviral activity against HIV-1 wild-type and mutant strains” (Eur J Med Chem, 2007).

Experiments:
[1] = tested on: Human immunodeficiency virus 1; experiment: Antiviral activity against HIV1 LAI with RT F227C mutation in MT4 cells by EGFP based replication assay; format: functional, organism-based; details: Human immunodeficiency virus 1, LAI
Procedure, shortened: (§1)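 MT4-LTR-EGFP indicator cells (EGFP under HIV-1 LTR, induced via Tat) mixed with HIV-1 LAI or LAI-derived RT mutant and serial 4-fold compound dilutions; incubated 37 °C for 3 days. EGFP expression read by argon laser-scanning microscopy. EC50 = concentration inhibiting 50% of virus-induced EGFP signal, by linear interpolation of signal versus log concentration.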

[2] = Cytotoxicity against human MT4 cells after 3 days by EGFP based replication assay; format: cell-based
Procedure, shortened: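 Uninfected MT4-CMV-EGFP cells, which express EGFP constitutively, were exposed to serial 4-fold compound dilutions at 37 °C for 3 days. EGFP was read by argon laser-scanning microscopy. CC50 was obtained by linear interpolation of EGFP signal against log concentration.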

[3] = tested on: Human immunodeficiency virus 1; experiment: Antiviral activity against HIV1 LAI with RT K103N mutation in MT4 cells by EGFP based replication assay; format: functional, organism-based; details: Human immunodeficiency virus 1, LAI; procedure, shortened: as §1
[4] = tested on: Human immunodeficiency virus 1; experiment: Antiviral activity against HIV1 LAI with RT Y188L mutation in MT4 cells by EGFP based replication assay; format: functional, organism-based; details: Human immunodeficiency virus 1, LAI; procedure, shortened: as §1
[5] = tested on: Human immunodeficiency virus 1; experiment: Antiviral activity against HIV1 LAI with RT L100I mutation in MT4 cells by EGFP based replication assay; format: functional, organism-based; details: Human immunodeficiency virus 1, LAI
Procedure, shortened: (§2)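 MT4-LTR-EGFP indicator cells (EGFP under HIV-1 LTR, induced via Tat) mixed with HIV-1 LAI or LAI-derived RT mutant and serial 4-fold compound dilutions; incubated 37 °C for 3 days. EGFP expression read by argon laser-scanning microscopy.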

[6] = tested on: Human immunodeficiency virus 1; experiment: Antiviral activity against HIV1 LAI with RT K103N and Y181C mutation in MT4 cells by EGFP based replication assay; format: functional, organism-based; details: Human immunodeficiency virus 1, LAI; procedure, shortened: as §1
[7] = Selectivity index, ratio of CC50 for human MT4 cells to EC50 for HIV1 LAI; format: functional
[8] = tested on: Human immunodeficiency virus 1; experiment: Antiviral activity against HIV1 LAI with RT F227C and V106A mutation in MT4 cells by EGFP based replication assay; format: functional, organism-based; details: Human immunodeficiency virus 1, LAI; procedure, shortened: as §1
[9] = tested on: Human immunodeficiency virus 1; experiment: Antiviral activity against HIV1 LAI with RT Y181C mutation in MT4 cells by EGFP based replication assay; format: functional, organism-based; details: Human immunodeficiency virus 1, LAI; procedure, shortened: as §1
[10] = tested on: Human immunodeficiency virus 1; experiment: Antiviral activity against HIV1 LAI with RT L100I and K103N mutation in MT4 cells by EGFP based replication assay; format: functional, organism-based; details: Human immunodeficiency virus 1, LAI; procedure, shortened: as §1
[11] = tested on: Human immunodeficiency virus 1; experiment: Antiviral activity against wild type HIV1 LAI infected in MT4 cells by EGFP based replication assay; format: functional, organism-based; details: Human immunodeficiency virus 1, LAI; procedure, shortened: as §2
[12] = Half life in Wistar rat at 10 mg/kg, po after 6 hrs; format: ADME, organism-based; set-up: dose 10 mg/kg, route oral; details: in vivo
[13] = Cmax in Beagle dog at 10 mg/kg, po; format: ADME, organism-based, Canis lupus familiaris; set-up: dose 10 mg/kg, route oral; details: in vivo
[14] = Metabolic stability in dog liver microsomes after 15 mins; format: ADME, Canis lupus familiaris, Microsome; details: read-out: Stability
Procedure, shortened: (§3)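 Liver microsomes were the 100,000×g pellet of S9 from tissue homogenized in 0.1 M phosphate, pH 7.4. Incubations contained 1 mg/mL protein in 0.1 M phosphate pH 7.4 with an NADPH-generating system, plus a heat-inactivated control. After 5 min preincubation at 37 °C, NADP started the reaction, which ran 15 min and was stopped with DMSO or acetonitrile. Duplicates, LC-MS; fraction remaining relative to T=0.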

[15] = Half life in Beagle dog at 10 mg/kg, po after 23 hrs; format: ADME, organism-based, Canis lupus familiaris; set-up: dose 10 mg/kg, route oral; details: in vivo
[16] = Cmax in Wistar rat at 10 mg/kg, po; format: ADME, organism-based; set-up: dose 10 mg/kg, route oral; details: in vivo
[17] = Metabolic stability in human liver microsomes after 15 mins; format: ADME, Microsome; details: read-out: Stability; procedure, shortened: as §3
[18] = Metabolic stability in rat liver microsomes after 15 mins; format: ADME, Microsome; details: read-out: Stability; procedure, shortened: as §3
[19] = AUC in Wistar rat at 10 mg/kg, po; format: ADME, organism-based; set-up: dose 10 mg/kg, route oral; details: plasma
[20] = AUC in Beagle dog at 10 mg/kg, po; format: ADME, organism-based, Canis lupus familiaris; set-up: dose 10 mg/kg, route oral; details: plasma

Row | Structure (SMILES) | EC50 [1] | CC50 at 72 h [2] | EC50 [3] | EC50 [4] | EC50 [5] | EC50 [6] | Ratio CC50/EC50 [7] | EC50 [8] | EC50 [9] | EC50 [10] | EC50 [11] | half-life [12] | Cmax [13] | remaining at 0.25 h [14] | half-life [15] | Cmax [16] | remaining at 0.25 h [17] | remaining at 0.25 h [18] | AUC [19] | AUC [20]
1 | Cc1cc(/C=C\C#N)cc(C)c1Sc1ccnc(Nc2ccc(C#N)cc2)n1 | 1.4 nM | > 25 µM | 0.7 nM | 2.8 nM | 2.6 nM | 18.6 nM | >6821 | 1.1 nM | 5.8 nM | 79.2 nM | 3.7 nM |  |  |  |  |  |  |  |  | 
2 | CC(C)Nc1cccnc1N1CCN(C(=O)c2cc3cc(NS(C)(=O)=O)ccc3[nH]2)CC1 [DELAVIRDINE] | 4560 nM | 67.2 µM | 10200 nM | 1020 nM | 9530 nM | 38400 nM | >550 | 721 nM | 9040 nM | 20600 nM | 122 nM |  |  |  |  |  |  |  |  | 
3 | Cc1cc(/C=C/C#N)ccc1Nc1ccnc(Nc2ccc(C#N)cc2)n1 | 1.2 nM | > 25 µM | 0.6 nM | 43.6 nM | 9.2 nM | 89.6 nM | >29372 | 1.2 nM | 13.4 nM | 479 nM | 0.9 nM |  |  |  |  |  |  |  |  | 
4 | COc1cc(/C=C/C#N)cc(C)c1Nc1ccnc(Nc2ccc(C#N)cc2)n1 | 0.3 nM | 0.633 µM | < 0.1 nM | 0.9 nM | 0.5 nM | 4.3 nM | 846 | 0.3 nM | 1.9 nM | 21.1 nM | 0.7 nM |  |  |  |  |  |  |  |  | 
5 | Cc1ccnc2c1NC(=O)c1cccnc1N2C1CC1 [NEVIRAPINE] | 827 nM | 31.6 µM | 1980 nM | 5910 nM |  | 14500 nM |  | 2700 nM | 7080 nM | 3530 nM | 33.3 nM |  |  |  |  |  |  |  |  | 
6 | Cc1cc(/C=C/C#N)cc(C(C)C)c1Nc1ccnc(Nc2ccc(C#N)cc2)n1 | 3.9 nM | 11.8 µM | 1.3 nM | 3.8 nM | 3.1 nM | 10.6 nM | 2947 | 3.2 nM | 11.1 nM | 38.3 nM | 4 nM |  |  |  |  |  |  |  |  | 
7 | Cc1cc(/C=C/C#N)ccc1N(C)c1ccnc(Nc2ccc(C#N)cc2)n1 | 1 nM | 11.6 µM | 0.7 nM | 16.8 nM | 2.5 nM | 160 nM | 11351 | 1.5 nM | 12 nM | 104 nM | 1 nM |  |  |  |  |  |  |  |  | 
8 | COc1cc(/C=C/C#N)cc(Cl)c1Nc1ccnc(Nc2ccc(C#N)cc2)n1 | 0.8 nM | 0.398 µM | 0.3 nM | 2.5 nM | 0.2 nM | 2 nM | 3981 | 0.3 nM | 1 nM | 15.8 nM | 0.1 nM | 230 min | 2180 ng/mL | 58% | 870 min | 199 ng/mL | 26% | 53% | 410 ng·h/mL | 44500 ng·h/mL
9 | Cc1cc(/C=C/C#N)cc(Cl)c1Nc1ccnc(Nc2ccc(C#N)cc2)n1 | 0.5 nM | 2.61 µM | 0.1 nM | 2.3 nM | 0.4 nM | 4.1 nM | 3316 | 0.5 nM | 2.3 nM | 6.6 nM | 0.8 nM | 212 min | 1040 ng/mL | 60% | 870 min | 182 ng/mL | 39% | 72% | 910 ng·h/mL | 17600 ng·h/mL
10 | Cc1cc(/C=C/C#N)cc(C)c1Oc1ccnc(Nc2ccc(C#N)cc2)n1 | 0.7 nM | > 25 µM | 0.2 nM | 1.6 nM | 0.6 nM | 4.3 nM | 28302 | 0.6 nM | 3.2 nM | 3.7 nM | 0.9 nM |  |  |  |  |  |  |  |  | 
11 | Cc1cc(/C=C/C#N)cc(C)c1Nc1ccnc(Nc2ccc(C#N)cc2)n1 [RILPIVIRINE] | 0.5 nM | 2 µM | […] | 1.2 nM | 0.5 nM | 3.2 nM |  | 0.5 nM | […] | 7.5 nM |  | […] | 1050 ng/mL | 65% | 1380 min | 1940 ng/mL | 26% | 73% | 9650 ng·h/mL | […]
12 | N#C/C=C/c1ccc(Nc2ccnc(Nc3ccc(C#N)cc3)n2)cc1 | 98.4 nM | > 25 µM | 57.7 nM | 303 nM | 585 nM | 3950 nM | >737 | 76.1 nM | 1520 nM | 6440 nM | 33.9 nM |  |  |  |  |  |  |  |  | 
13 | O=C1Nc2ccc(Cl)cc2C(C#CC2CC2)(C(F)(F)F)O1 (single isomer, unassigned) [EFAVIRENZ] | 46.9 nM | 32.3 µM | 46.4 nM | 55 nM | 31 nM | 55 nM |  | 4.1 nM | 3.9 nM | 1460 nM |  |  |  |  |  |  |  |  |  | 
14 | CCc1cc(/C=C/C#N)cc(C)c1Nc1ccnc(Nc2ccc(C#N)cc2)n1 | 1.1 nM | 2.55 µM | 0.5 nM | 2.6 nM | 0.9 nM | 5.3 nM | 841 | 0.9 nM | 4 nM | 8.2 nM | 3 nM |  |  |  |  |  |  |  |  | 
